The nature of data set [1]: Antiproliferative activity against human SMMC7721 cells after 48 hrs by MTT assay. It is filed as functional, cell-based. Particulars: SMMC-7721, 48 h. Put shortly:
(§1)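 Cells were seeded at 3 × 10^3 per well and exposed 24 h later, while growing exponentially, to compounds at final concentrations of 1.25 to 40 for 48 h. MTT (5 mg/mL in PBS) was then added for 6 h. The medium was aspirated, the formazan dissolved in DMSO and absorbance read at 570 nm. Survival is relative to untreated cells; IC50 comes from triplicate wells in at least three independent experiments.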
(Tetrazolium dyes change colour on reduction, which living cells bring about.)

For a further data set, the system named is B16. The data set can be described thus: Antiproliferative activity against mouse B16 cells after 48 hrs by MTT assay. Particulars: B16, 48 h. The format is functional, cell-based. Put shortly: as §1
Data set [2] can be described thus: Antiproliferative activity against human SGC7901 cells after 48 hrs by MTT assay. It is filed as functional, cell-based. Conditions: SGC-7901, 48 h. Put shortly:
as §1

The test system of another data set is A549. Kind of data set: Antiproliferative activity against human A549 cells after 48 hrs by MTT assay. It is filed as functional, cell-based. Conditions: A549, 48 h. An outline of the steps: as §1
The test system of data set [3] is KB. Kind of data set: Antiproliferative activity against human KB cells after 48 hrs by MTT assay. The format is functional, cell-based. An outline of the steps:
as §1

Data set [4] can be described thus: Antiproliferative activity against human HL60 cells after 48 hrs by MTT assay. It is filed as functional, cell-based. Conditions: HL-60, 48 h. Put shortly:
as §1

Data set [5] can be described thus: Antiproliferative activity against human HL7702 cells after 48 hrs by MTT assay. It is filed as cell-based. Particulars: L02, 48 h. Put shortly: as §1
The test system of data set [6] is KB. The data set can be described thus: Induction of apoptosis in human KB cells after 48 hrs by Annexin V and propidium iodide staining based flow cytometry. It is filed as functional, cell-based. An outline of the steps: (§2)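 KB cells were plated in 6-well plates at 2.5 × 10^5 cells/mL and treated for 48 h. Adherent and floating cells were pooled, washed twice in PBS and stained with Annexin V and PI in binding buffer for 20 min at room temperature. Samples were read immediately on a FACSCalibur; untreated cells served as control. Values are means ± SE of at least three independent experiments.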

The subject of data set [7] is KB. The data set can be described thus: Induction of apoptosis in human KB cells assessed as viable cells level at 5 uM after 48 hrs by Annexin V and propidium iodide staining based flow cytometry (reference value: 87.4%). It is filed as functional. Put shortly:
as §2

Data set [8] has as its system KB. Kind of data set: Induction of apoptosis in human KB cells assessed as early apoptotic cells level at 5 uM after 48 hrs by Annexin V and propidium iodide staining based flow cytometry (reference value: 7.08%). The format is functional. Put shortly: as §2
In general terms: Flow cytometry measures light scatter and fluorescence of single cells or particles in a stream.

In data set [9] the test system is KB. Kind of data set: Induction of apoptosis in human KB cells assessed as late apoptotic cells level at 5 uM after 48 hrs by Annexin V and propidium iodide staining based flow cytometry (reference value: 2.26%). The format is functional. Put shortly:
as §2

Data set [10] has as its system KB. Kind of data set: Induction of apoptosis in human KB cells assessed as necrotic cells level at 5 uM after 48 hrs by Annexin V and propidium iodide staining based flow cytometry (reference value: 3.23%). It is filed as functional. An outline of the steps:
as §2

Data set [11] relates to KB. Kind of data set: Induction of apoptosis in human KB cells assessed as viable cells level at 10 uM after 48 hrs by Annexin V and propidium iodide staining based flow cytometry (reference value: 87.4%). The format is functional. Put shortly:
as §2

Data set [12] has as its system KB. The data set can be described thus: Induction of apoptosis in human KB cells assessed as early apoptotic cells level at 10 uM after 48 hrs by Annexin V and propidium iodide staining based flow cytometry (reference value: 7.08%). It is filed as functional. Put shortly: as §2
For data set [13], the system named is KB. The data set can be described thus: Induction of apoptosis in human KB cells assessed as late apoptotic cells level at 10 uM after 48 hrs by Annexin V and propidium iodide staining based flow cytometry (reference value: 2.26%). The format is functional. Put shortly: as §2
The subject of data set [14] is KB. Kind of data set: Induction of apoptosis in human KB cells assessed as necrotic cells level at 10 uM after 48 hrs by Annexin V and propidium iodide staining based flow cytometry (reference value: 3.23%). It is filed as functional. An outline of the steps:
as §2

Data set [15] deals with KB. Kind of data set: Induction of apoptosis in human KB cells assessed as viable cells level at 20 uM after 48 hrs by Annexin V and propidium iodide staining based flow cytometry (reference value: 87.4%). The format is functional. An outline of the steps: as §2
Data set [16] relates to KB. Kind of data set: Induction of apoptosis in human KB cells assessed as early apoptotic cells level at 20 uM after 48 hrs by Annexin V and propidium iodide staining based flow cytometry (reference value: 7.08%). The format is functional. Put shortly:
as §2

For data set [17], the system named is KB. The data set can be described thus: Induction of apoptosis in human KB cells assessed as late apoptotic cells level at 20 uM after 48 hrs by Annexin V and propidium iodide staining based flow cytometry (reference value: 2.26%). It is filed as functional. Put shortly: as §2
In data set [18] the test system is KB. Kind of data set: Induction of apoptosis in human KB cells assessed as necrotic cells level at 20 uM after 48 hrs by Annexin V and propidium iodide staining based flow cytometry (reference value: 3.23%). The format is functional. Put shortly:
as §2

Data set [19] can be described thus: Chemical stability in 10 mM pH 7.4 PBS buffer assessed as parent compound remaining at 1 uM at 37 degC after 24 hrs by HPLC method. The format is physicochemical. Conditions: read-out: Stability. Put shortly: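 DMSO stock was diluted into pre-warmed 10 mM PBS, pH 7.4, with 1% v/v DMSO final, and incubated at 37 °C. Aliquots were taken at set times and injected directly onto reversed-phase HPLC (ODS column, water + 0.1% TFA eluent, external standard). The result is percent parent remaining after 24 h, mean ± SD, n = 3.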

Data set [20] can be described thus: Stability in 80% rat plasma assessed as parent compound remaining at 1 uM at 37 degC after 24 hrs by HPLC method. The format is ADME, cell-free. Conditions: read-out: Stability. An outline of the steps:
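Thawed rat plasma was diluted to 80% v/v with 0.1 M PBS, pH 7.4. Compound was spiked from DMSO stock (1% v/v DMSO final) and held at 37 °C. Aliquots were quenched with two volumes of acetonitrile and centrifuged at 4 °C, 10,000 g, 10 min. Supernatants were run on HPLC with external standard; the result is percent parent remaining at 24 h, mean ± SD, n = 3.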

For data set [21], the system named is KB. Kind of data set: Prodrug conversion in human KB cells lysates assessed as formation of cysteine conjugates at 500 uM in presence of 10 mM cysteine by LC-HRMS method. It is filed as ADME, cell-based, Lysate. Put shortly: (§3)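 KB cells (5 × 10^6) were lysed by freeze/thaw. DMSO stock prepared just before use was added to lysate already containing cysteine, with DMSO matched in controls, and incubated at 37 °C. Aliquots taken at 30 min and 1 h were mixed with two volumes of acetonitrile and centrifuged (4 °C, 10,000 g, 10 min). They were analysed by LC-HRMS in positive mode using a water + 0.1% formic acid/methanol gradient.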

The subject of data set [22] is KB. Kind of data set: Retention time of the compound in human KB cells lysates treated with 500 uM in presence of 10 mM cysteine by LC-HRMS method.
Data set [23] relates to KB. Kind of data set: Induction of apoptosis in human KB cells assessed as viable cells level at 10 uM after 48 hrs by Annexin V and propidium iodide staining based flow cytometry (reference value: 84.3%). The format is functional. Put shortly:
as §2

Data set [24] deals with KB. Kind of data set: Induction of apoptosis in human KB cells assessed as early apoptotic cells level at 10 uM after 48 hrs by Annexin V and propidium iodide staining based flow cytometry (reference value: 7.69%). It is filed as functional. Put shortly: as §2
The test system of data set [25] is KB. The data set can be described thus: Induction of apoptosis in human KB cells assessed as late apoptotic cells level at 10 uM after 48 hrs by Annexin V and propidium iodide staining based flow cytometry (reference value: 4.4%). It is filed as functional. An outline of the steps: as §2
Data set [26] relates to KB. Kind of data set: Induction of apoptosis in human KB cells assessed as necrotic cells level at 10 uM after 48 hrs by Annexin V and propidium iodide staining based flow cytometry (reference value: 3.64%). It is filed as functional. Put shortly:
as §2

In data set [27] the test system is KB. Kind of data set: Induction of apoptosis in human KB cells assessed as viable cells level at 20 uM after 48 hrs by Annexin V and propidium iodide staining based flow cytometry (reference value: 84.3%). The format is functional. Put shortly: as §2
Data set [28] has as its system KB. The data set can be described thus: Induction of apoptosis in human KB cells assessed as early apoptotic cells level at 20 uM after 48 hrs by Annexin V and propidium iodide staining based flow cytometry (reference value: 7.69%). It is filed as functional. Put shortly: as §2
The test system of data set [29] is KB. The data set can be described thus: Induction of apoptosis in human KB cells assessed as late apoptotic cells level at 20 uM after 48 hrs by Annexin V and propidium iodide staining based flow cytometry (reference value: 4.4%). The format is functional. Put shortly: as §2
Data set [30] deals with KB. The data set can be described thus: Induction of apoptosis in human KB cells assessed as necrotic cells level at 20 uM after 48 hrs by Annexin V and propidium iodide staining based flow cytometry (reference value: 3.64%). The format is functional. Put shortly: as §2
For data set [31], the system named is KB. The data set can be described thus: Induction of apoptosis in human KB cells assessed as viable cells level at 40 uM after 48 hrs by Annexin V and propidium iodide staining based flow cytometry (reference value: 84.3%). It is filed as functional. Put shortly: as §2
Data set [32] deals with KB. The data set can be described thus: Induction of apoptosis in human KB cells assessed as early apoptotic cells level at 40 uM after 48 hrs by Annexin V and propidium iodide staining based flow cytometry (reference value: 7.69%). It is filed as functional. An outline of the steps:
as §2

The subject of data set [33] is KB. Kind of data set: Induction of apoptosis in human KB cells assessed as late apoptotic cells level at 40 uM after 48 hrs by Annexin V and propidium iodide staining based flow cytometry (reference value: 4.4%). The format is functional. Put shortly:
as §2

The subject of data set [34] is KB. Kind of data set: Induction of apoptosis in human KB cells assessed as necrotic cells level at 40 uM after 48 hrs by Annexin V and propidium iodide staining based flow cytometry (reference value: 3.64%). The format is functional. Put shortly: as §2
Data set [35] deals with KB. The data set can be described thus: Prodrug conversion in human KB cells lysates assessed as glaucocalyxin A formation at 500 uM in presence of 10 mM cysteine by LC-HRMS method. The format is ADME, cell-based, Lysate. An outline of the steps: as §3

pIC50: −log10 of the molar value.

As usually defined, the pIC50 is the IC50 on a negative log10 scale, so that one unit is a factor of ten. Low values mean a high IC50, high ones a low IC50. Consider `C=C1C(=O)[C@@]23[C@H](O)C[C@@H]4C(C)(C)C(=O)CC[C@@]4(C)[C@@H]2CC[C@@H]1[C@H]3O` [GLAUCOCALYXIN A], for which the pIC50 was 5.09 in data set [1]; 5.32 with B16; 4.93 in [2]; 5.12 with A549; 5.19 in the data set on KB [3]; 5.26 in data set [4]. In data set [5], this compound had a pIC50 of 5.06. Besides, the Activity entry in the data set on KB [6] is “Dose-dependent effect”; in the data set with KB [7], 80.6%; in the data set on KB [8], 10.7%; with KB [9] it was 3.69%; in the data set on KB [10], 4.95%; in the data set on KB [11], 76.1%. In addition, the Activity in the data set on KB [12] was determined as 14.3%; with KB [13] it was 6.89%; in the data set with KB [14], 2.69%; with KB [15], 43.9%; in the data set with KB [16] it was 33.4%; in the data set on KB [17], 19%. In the data set with KB [18], the Activity is listed as 3.59%. Further, the results for the remaining at 24 h, 1 µM in data set [19] and in data set [20] were 109% and 24.2%, respectively. For the same compound, the Retention_time with KB [21] was found to be 2.42 min; in the data set with KB [22], 5.75 min.
Regarding `Cc1ccc(NCC2C(=O)[C@@]34[C@H](O)C[C@@H]5C(C)(C)C(=O)CC[C@@]5(C)[C@@H]3CC[C@@H]2[C@H]4O)cc1` (stereo partly drawn), the pIC50 in [1] is 4.92; with B16 it was 5.07; in data set [2], 4.79; with A549, 4.97; in the data set on KB [3] it was 5.14; in [4], 5.05. For the same compound, the pIC50 in data set [5] is 4.68. In addition, the Activity entry with KB [6] is “Dose-dependent effect”; with KB [23], 77.9%; in the data set with KB [24], 14.5%; with KB [25] it was 4.46%; with KB [26], 3.19%; in the data set on KB [27], 69.9%. The Activity is given as 20.5% with KB [28]; 5.42% in the data set with KB [29]; 4.13% with KB [30]; 49% in the data set on KB [31]; 23.4% in the data set with KB [32]; 15.6% in the data set on KB [33]. Besides, the Activity in the data set on KB [34] was 11.9%. Also, the figures for the remaining at 24 h, 1 µM in data set [19] and in [20] were 104% and 86.4%, respectively. In the data set with KB [21], the Retention_time was 2.52 min. Further, the Drug metabolism result in the data set with KB [35] is “metabolite_detected”.
